From ChEMBL document CHEMBL4725414, “Identification, Structure-Activity Relationship, and Biological Characterization of 2,3,4,5-Tetrahydro-1H-pyrido[4,3-b]indoles as a Novel Class of CFTR Potentiators” (J Med Chem, 2020)
Activity calls are given as the source filed them.

Assays:
[1] = test system: Cystic fibrosis transmembrane conductance regulator (Homo sapiens), P13569 [G551D]; experiment: Potentiation of human CFTR G551D mutant expressed in rat FRT cells coexpressing HS-YFP assessed as increase in iodide influx at 20 uM pre-incubated for 15 to 30 mins in presence of forskolin by fluorescent method relative to forskolin alone; assay type: cell-based; conditions: time min 15-30
Outline: (§1)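 HS-YFP iodide influx assay in FRT cells (F508del cells rescued 24 h at 32 °C; G551D cells not); 25 min with forskolin plus compound at fixed concentrations, then I⁻ injection (final 100 mM); quenching rate from linear fit of final 10 s of a 14 s reading; three concentrations tested on G551D cells; n = 9.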

[2] = test system: Cystic fibrosis transmembrane conductance regulator (Homo sapiens), P13569 [F508del]; experiment: Effect on processing/trafficking of CFTR F508 deletion mutant in primary HBE cells from F508del/F508del CF patient at 0.5 uM incubated for 24 hrs in presence of CFTR corrector ARN23765 by TEER/PD assay; assay type: cell-based
Outline: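 Differentiated F508del/F508del primary bronchial epithelia grown at air–liquid interface 2–3 weeks; treated 24 h at 37 °C, 5% CO2 in culture medium with vehicle, corrector ARN23765 (10 nM) alone, or ARN23765 plus test compound (0.5 μM); TEER and PD measured, equivalent short-circuit current calculated; n = 9 (three experiments × three biological replicates).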

[3] = molecular target: T1, Cystic fibrosis transmembrane conductance regulator (Homo sapiens, UniProt P13569); experiment: Potentiation of CFTR in primary human bronchial epithelial cells assessed as stimulation of CFTR-mediated chloride current at 100 uM in presence of CPT-cAMP by short-circuit current method; conditions: dose 1.0 µM, in the assay text read “at 1 uM” for “at 100 uM”
Outline: (§2)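 Non-CF primary HBE cells on porous inserts, differentiated at air–liquid interface 2–3 weeks; Ussing chamber short-circuit current. Amiloride added to block ENaC; cells stimulated with submaximal CPT-cAMP, then increasing potentiator concentrations or potentiator then CPT-cAMP 5 μM and 100 μM; total CFTR current defined by CFTR inhibitor-172; n = 9 (three experiments × three replicates).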
Target sequence in this assay (P13569 whole entry, looked up): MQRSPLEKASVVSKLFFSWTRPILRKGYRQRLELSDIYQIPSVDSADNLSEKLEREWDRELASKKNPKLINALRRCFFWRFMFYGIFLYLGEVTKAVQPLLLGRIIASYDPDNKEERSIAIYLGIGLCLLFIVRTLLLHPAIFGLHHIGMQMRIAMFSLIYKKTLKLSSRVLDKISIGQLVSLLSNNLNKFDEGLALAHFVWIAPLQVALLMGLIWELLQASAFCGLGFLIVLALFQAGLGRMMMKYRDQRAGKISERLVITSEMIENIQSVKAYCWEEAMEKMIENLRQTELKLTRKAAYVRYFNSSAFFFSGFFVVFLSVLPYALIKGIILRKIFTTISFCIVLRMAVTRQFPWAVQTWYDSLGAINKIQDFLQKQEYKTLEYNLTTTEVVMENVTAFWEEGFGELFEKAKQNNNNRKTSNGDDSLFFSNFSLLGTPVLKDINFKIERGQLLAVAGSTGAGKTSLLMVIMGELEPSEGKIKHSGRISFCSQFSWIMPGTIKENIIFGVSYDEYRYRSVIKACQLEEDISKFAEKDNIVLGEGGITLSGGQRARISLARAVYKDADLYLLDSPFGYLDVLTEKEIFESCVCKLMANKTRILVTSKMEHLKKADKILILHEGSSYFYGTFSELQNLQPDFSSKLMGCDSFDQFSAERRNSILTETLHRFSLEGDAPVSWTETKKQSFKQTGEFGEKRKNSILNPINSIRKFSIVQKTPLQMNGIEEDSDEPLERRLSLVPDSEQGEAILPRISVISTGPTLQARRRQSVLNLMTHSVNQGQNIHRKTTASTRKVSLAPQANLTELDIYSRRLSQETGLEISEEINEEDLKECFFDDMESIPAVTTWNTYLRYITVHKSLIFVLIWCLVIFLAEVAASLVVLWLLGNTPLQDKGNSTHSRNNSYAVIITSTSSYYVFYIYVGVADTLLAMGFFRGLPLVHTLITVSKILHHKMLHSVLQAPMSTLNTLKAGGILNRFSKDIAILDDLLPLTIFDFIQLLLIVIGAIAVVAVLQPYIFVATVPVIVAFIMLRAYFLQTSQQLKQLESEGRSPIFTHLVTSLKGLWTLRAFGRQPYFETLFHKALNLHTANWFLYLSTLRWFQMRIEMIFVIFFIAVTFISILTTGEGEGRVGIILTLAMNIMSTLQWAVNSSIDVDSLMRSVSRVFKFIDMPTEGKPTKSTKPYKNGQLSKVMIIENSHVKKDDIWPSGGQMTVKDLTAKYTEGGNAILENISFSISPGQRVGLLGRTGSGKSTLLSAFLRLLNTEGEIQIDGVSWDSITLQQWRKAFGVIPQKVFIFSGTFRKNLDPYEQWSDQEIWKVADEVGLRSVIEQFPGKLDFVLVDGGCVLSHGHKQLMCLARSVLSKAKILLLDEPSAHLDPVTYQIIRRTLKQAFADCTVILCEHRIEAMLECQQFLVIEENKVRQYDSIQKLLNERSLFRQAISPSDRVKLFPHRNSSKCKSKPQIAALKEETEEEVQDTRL

[4] = test system: Cystic fibrosis transmembrane conductance regulator (Homo sapiens), P13569 [F508del]; experiment: Potentiation of human CFTR F508 deletion mutant expressed in rat FRT cells coexpressing HS-YFP assessed as increase in iodide influx at 1 uM pre-incubated for 15 to 30 mins in presence of forskolin by fluorescent method relative to forskolin alone; assay type: cell-based; conditions: filed as activator, time min 15-30; outline: as §1
[5] = test system: Cystic fibrosis transmembrane conductance regulator (Homo sapiens), P13569 [G551D]; experiment: Potentiation of human CFTR G551D mutant expressed in rat FRT cells coexpressing HS-YFP assessed as increase in iodide influx at 5 uM pre-incubated for 15 to 30 mins in presence of forskolin by fluorescent method relative to forskolin alone; assay type: cell-based; conditions: filed as activator, time min 15-30; outline: as §1
[6] = test system: Cystic fibrosis transmembrane conductance regulator (Homo sapiens), P13569 [F508del]; experiment: Potentiation of human CFTR F508 deletion mutant expressed in rat FRT cells coexpressing HS-YFP assessed as increase in iodide influx at 5 uM pre-incubated for 15 to 30 mins in presence of forskolin by fluorescent method relative to forskolin alone; assay type: cell-based; conditions: filed as activator, time min 15-30
Outline: (§3)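 Cells plated 50,000/well, assayed next day; F508del FRT cells first held 24 h at 32 °C to rescue trafficking. Washed in PBS, incubated 25 min with forskolin (20 μM) plus compound, then I⁻ solution injected (final 100 mM). YFP fluorescence (ex 500, em 535 nm) read for 14 s; initial slope from linear fit of final 10 s; dose–response, n = 9.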

[7] = test system: Cystic fibrosis transmembrane conductance regulator (Homo sapiens), P13569 [F508del]; experiment: Potentiation of human CFTR F508 deletion mutant expressed in rat FRT cells coexpressing HS-YFP assessed as increase in iodide influx at […] to 10 uM pre-incubated for 15 to 30 mins in presence of forskolin by fluorescent method relative to forskolin alone; assay type: cell-based; conditions: filed as activator, dose microM 0.256-10, time min 15-30; outline: as §3
[8] = test system: Cystic fibrosis transmembrane conductance regulator (Homo sapiens), P13569 [G551D]; experiment: Potentiation of human CFTR G551D mutant expressed in rat FRT cells coexpressing HS-YFP assessed as increase in iodide influx at 1.56 to 50 uM pre-incubated for 15 to 30 mins in presence of forskolin by fluorescent method relative to forskolin alone; assay type: cell-based; conditions: filed as activator, dose microM 1.56-50, time min 15-30; outline: as §3
[9] = molecular target: T1, Cystic fibrosis transmembrane conductance regulator; experiment: Potentiation of CFTR in primary human bronchial epithelial cells assessed as stimulation of CFTR-mediated chloride current at 0.5 to 5 uM in presence of CPT-cAMP and CFTR inhibitor-172 by short-circuit current method; conditions: dose microM 0.5-5; outline: as §2
Target sequence in this assay (P13569 whole entry, looked up): as above

[10] = molecular target: T1, Cystic fibrosis transmembrane conductance regulator; experiment: Potentiation of CFTR in primary human bronchial epithelial cells assessed as stimulation of CFTR-mediated chloride current at 30 to […] uM in presence of CPT-cAMP by short-circuit current method; conditions: filed as activator, dose microM 30-50; outline: as §2
Target sequence in this assay (P13569 whole entry, looked up): as above

[11] = test system: Cystic fibrosis transmembrane conductance regulator (Homo sapiens), P13569 [F508del]; experiment: Potentiation of human CFTR F508 deletion mutant expressed in CFBE41o cells coexpressing HS-YFP assessed as increase in CFTR-dependent iodide influx at 0.256 to 10 uM pre-incubated for 15 to 30 mins in presence of forskolin by fluorescent method relative to forskolin alone; conditions: filed as activator, dose microM 0.256-10, time min 15-30
[12] = test system: Cystic fibrosis transmembrane conductance regulator (Homo sapiens), P13569 [F508del]; experiment: Potentiation of human CFTR F508 deletion mutant expressed in rat FRT cells coexpressing HS-YFP assessed as increase in iodide influx pre-incubated for 15 to 30 mins in presence of forskolin by fluorescent method relative to forskolin alone; assay type: cell-based; conditions: time min 15-30
Outline: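 Primary HTS: F508del-CFTR/HS-YFP FRT cells, rescued 24 h at 32 °C, were treated acutely (15–30 min) with single compound at 5 μM plus forskolin 10 μM, screened in duplicate. The HS-YFP quenching rate from iodide influx was expressed relative to forskolin-alone wells. Forskolin plus VX-770 1 μM served as positive control. The average of two rounds was scored, with hit threshold >185%.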

[13] = molecular target: T1, Cystic fibrosis transmembrane conductance regulator; experiment: Potentiation of human CFTR F508 deletion mutant expressed in rat FRT cells coexpressing HS-YFP assessed as increase in iodide influx pre-incubated for 15 to 30 mins in presence of forskolin by fluorescent method; assay type: cell-based
Target sequence in this assay (P13569 as listed by the source): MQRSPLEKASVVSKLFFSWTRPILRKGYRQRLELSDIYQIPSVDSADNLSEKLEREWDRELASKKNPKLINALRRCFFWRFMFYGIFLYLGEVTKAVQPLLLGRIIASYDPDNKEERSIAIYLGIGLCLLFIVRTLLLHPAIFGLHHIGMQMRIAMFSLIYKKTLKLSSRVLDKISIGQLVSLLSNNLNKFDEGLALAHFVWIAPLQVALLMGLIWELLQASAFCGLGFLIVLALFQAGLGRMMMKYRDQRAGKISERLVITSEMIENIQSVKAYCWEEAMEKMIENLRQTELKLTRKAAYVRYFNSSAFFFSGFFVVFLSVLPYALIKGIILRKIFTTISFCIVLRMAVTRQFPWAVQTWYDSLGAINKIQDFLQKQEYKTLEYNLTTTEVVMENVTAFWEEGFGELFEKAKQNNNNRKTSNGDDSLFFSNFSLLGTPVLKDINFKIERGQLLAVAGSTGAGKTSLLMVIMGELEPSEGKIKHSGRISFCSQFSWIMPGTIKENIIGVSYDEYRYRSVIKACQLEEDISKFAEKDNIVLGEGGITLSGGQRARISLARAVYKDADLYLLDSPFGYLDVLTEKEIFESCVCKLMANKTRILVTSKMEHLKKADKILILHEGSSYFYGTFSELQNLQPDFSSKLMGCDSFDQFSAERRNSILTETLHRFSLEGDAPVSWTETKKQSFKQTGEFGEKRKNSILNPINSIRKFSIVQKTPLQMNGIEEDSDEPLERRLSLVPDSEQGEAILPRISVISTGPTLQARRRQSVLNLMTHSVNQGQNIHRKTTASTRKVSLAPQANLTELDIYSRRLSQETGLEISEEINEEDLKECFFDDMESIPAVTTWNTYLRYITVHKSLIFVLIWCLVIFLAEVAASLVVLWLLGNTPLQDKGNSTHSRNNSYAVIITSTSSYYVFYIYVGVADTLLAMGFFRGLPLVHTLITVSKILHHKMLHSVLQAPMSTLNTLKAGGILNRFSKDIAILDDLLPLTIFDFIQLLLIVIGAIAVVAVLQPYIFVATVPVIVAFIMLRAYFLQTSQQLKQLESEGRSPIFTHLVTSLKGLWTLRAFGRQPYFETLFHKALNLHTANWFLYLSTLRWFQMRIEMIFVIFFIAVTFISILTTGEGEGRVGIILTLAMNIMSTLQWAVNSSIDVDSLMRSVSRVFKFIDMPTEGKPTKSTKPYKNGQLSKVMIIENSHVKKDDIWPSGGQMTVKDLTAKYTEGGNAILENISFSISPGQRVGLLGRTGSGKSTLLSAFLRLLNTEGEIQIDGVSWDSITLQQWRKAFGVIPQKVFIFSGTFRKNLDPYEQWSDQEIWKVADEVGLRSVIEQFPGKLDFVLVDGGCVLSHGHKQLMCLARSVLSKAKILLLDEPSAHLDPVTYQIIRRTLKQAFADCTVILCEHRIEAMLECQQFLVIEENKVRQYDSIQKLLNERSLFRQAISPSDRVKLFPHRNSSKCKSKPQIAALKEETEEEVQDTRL

Sequence of Cystic fibrosis transmembrane conductance regulator (Homo sapiens), P13569 [F508del] (P13569 as listed by the source): as above
Sequence of Cystic fibrosis transmembrane conductance regulator (Homo sapiens), P13569 [G551D] (P13569 whole entry G551D): as the sequence (P13569 whole entry, looked up) above, with G551D counted along it

Row | Compound | Activity ([1]; filed as activator) | Activity [6] | Activity [7] | Activity [8] | Activity [11] | other results
1 | CC(C)(C)c1cc(C(C)(C)C)c(NC(=O)c2c[nH]c3ccccc3c2=O)cc1O | Active |  |  |  |  | Activity [4]: Active; Activity [5]: Active
2 | O=C(c1cnn(-c2ccccc2)c1)N1CCc2[nH]c3ccccc3c2C1 |  | Active | Active | Active | Dose-dependent effect | 
3 | Cc1ccc(F)c2[nH]c3c(c12)[C@H]1CC[C@@H](C3)N1C(=O)c1cc(C(F)(F)F)[nH]n1 |  |  |  |  |  | Emax [12]: inactive; EC50 [13]: Not Active
4 | CN(C)c1ccc2cc(C(=O)N3CCc4[nH]c5ccccc5c4C3)[nH]c2c1 |  | Active | Active | Active | Dose-dependent effect | 

Second part, led by results:

Row | Activity ([1]; filed as activator) | Activity [6] | Activity [7] | Activity [8] | Activity [11] | Compound | other results
5 | Active |  |  |  |  | Cc1ccc(F)c2[nH]c3c(c12)CN(C(=O)c1cc(C(F)(F)F)[nH]n1)[C@H](C)C3 | Activity [2]: inactive; fold change (FC) [3]: > 2
6 | Active |  |  |  |  | COc1cc(F)c2[nH]c3c(c2c1)CN(C(=O)c1cc(C(F)(F)F)[nH]n1)CC3 | 
7 | Active |  |  |  |  | O=C(c1cc(C(F)(F)F)[nH]n1)N1CCc2[nH]c3c(F)cccc3c2C1 | 
8 |  | Active | Active | Active | Dose-dependent effect | COc1ccc2[nH]c3c(c2c1)CN(C(=O)c1cc(C(F)(F)F)[nH]n1)CC3 | Activity [9]: inactive; Activity [10]: Active; Activity [1]: inactive
9 | Active |  |  |  |  | Cc1ccc(F)c2[nH]c3c(c12)CN(C(=O)c1cc(C(F)(F)F)[nH]n1)CC3 | 
